Results gathered from unrelated publications.
Each line is one published result; the experiments were not run side by side.
Read-out: cell growth or viability

| Compound | cell line | assay | setting | IC50 |
| --- | --- | --- | --- | --- |
| O=C(Nc1ccc(C(F)(F)F)cc1)Nc1nc2cc(-c3ccc4ncn(CCN5CCOCC5)c(=O)c4c3)ccc2s1 | PC-9 | MTT | 72 h | > 20000 nM |
| O=C(NO)c1ccc(Cn2cnc3c(Nc4ccc(Br)cc4F)ncnc32)cc1 | Raji | MTT | 72 h | 230 nM |
| COc1cccc(NC(=O)Nc2nc3cc(-c4ccc5ncn(CCC6CCCCC6)c(=O)c5c4)ccc3s2)c1 | PC-9 | MTT | 72 h | > 20000 nM |
| O=C1C(=Nc2ccccc2I)c2ccccc2N1Cc1cccc(Cl)c1 | HCT-116 | MTT | 48 h | 4860 nM |
| COc1ccc(NC(=O)Nc2nc3cc(-c4ccc5ncn(CCN(C)C)c(=O)c5c4)ccc3s2)cc1 | PC-9 | MTT | 72 h | > 20000 nM |
| O=C1CCC(N2C(=O)c3cccc4c(Cc5ccc(CN6CCNCC6)cc5)ccc2c34)C(=O)N1 (stereo not drawn) | NCI-H929 | – | – | 0.73 nM |
| Cc1nc(Nc2ncc(C(=O)Nc3c(C)cccc3Cl)s2)cc(N2CC[C@H](O)C2)n1 | Raji | ATP luminescence | 72 h | > 10000 nM |
| O=C1CCC(N2C(=O)c3cccc4c(Cc5cnn(C6CCN(C(=O)C7(O)CC7)CC6)c5)ccc2c34)C(=O)N1 (stereo not drawn) | NCI-H929 | – | – | 0.09 nM |
| O=C1C(=Nc2ccccc2Br)c2ccccc2N1Cc1ccccc1 | HCT-116 | MTT | 48 h | 1100 nM |
| Nc1cccc2c1CN(C1CCC(=O)NC1=O)C2=O (stereo not drawn) | NCI-H929 | – | – | > 50 nM |
| CCCc1cc2cc(-n3nc(C)c4c3CC(C)(C)CC4=O)cc(N3CCC(O)CC3)c2c(=O)[nH]1 | SK-OV-3 | MTS | – | 2980 nM |
| COc1cccc2c1C(=O)c1c(O)c3c(c(O)c1C2=O)C[C@@](O)(C(=O)CO)C[C@@H]3O[C@H]1C[C@H](N)[C@H](O)[C@H](C)O1 | DOHH-2 | – | 96 h | 10000 nM |
| O=C1CCC(N2C(=O)c3cccc4c(Cn5cc(C6CCNCC6)nn5)ccc2c34)C(=O)N1 (stereo not drawn) | NCI-H929 | – | – | 6.21 nM |
| O=C(NO)c1ccc(Cn2cnc3c(Nc4cccc([N+](=O)[O-])c4)ncnc32)cc1 | Raji | MTT | 72 h | 300 nM |
| CN(C)CCn1cnc2ccc(-c3ccc4sc(NC(=O)Nc5ccc(F)cc5)nc4c3)cc2c1=O | PC-9 | MTT | 72 h | 4870 nM |
| O=C1CCC(N2C(=O)c3cccc4c(Cc5cnn(C6CCN(C(=O)CS)CC6)c5)ccc2c34)C(=O)N1 (stereo not drawn) | NCI-H929 | – | – | 1.23 nM |
| COc1ccc(Nc2ncnc3c2ncn3Cc2ccc(C(=O)NO)cc2)cc1 | Raji | MTT | 72 h | 430 nM |
| O=C(Nc1nc2cc(-c3ccc4ncn(Cc5ccccc5)c(=O)c4c3)ccc2s1)NC1CCCCC1 | PC-9 | MTT | 72 h | > 20000 nM |
| Nc1ccccc1NC(=O)c1ccc(Cn2cnc3c(Nc4ccc(Cl)cc4)ncnc32)cc1 | Raji | MTT | 72 h | 110 nM |
| O=C1CC[C@H](N2C(=O)c3cccc4c(Cc5ccc(CN6CCOCC6)cc5)ccc2c34)C(=O)N1 | NCI-H929 | – | – | 0.06 nM |
| COc1cccc(NC(=O)Nc2nc3cc(-c4ccc5ncn(CCN6CCOCC6)c(=O)c5c4)ccc3s2)c1 | PC-9 | MTT | 72 h | > 20000 nM |
